ChEMBL document CHEMBL1149171, “Development of orally bioavailable bicyclic pyrazolones as inhibitors of tumor necrosis factor-alpha production” (J Med Chem, 2004)
≈ marks a conversion by molar mass, not a printed value.

Assays:
[1] = target: Mitogen-activated protein kinase 3 (Homo sapiens) (UniProt P27361); experiment: Inhibition of Mitogen-activated protein kinase 3 kinase at 1 uM; set-up: scale not given: the % may be the effect or the level left
Outline: (§1)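 Kinase selectivity panel. Each kinase tested with compound at 1 µM and ATP at its K_m, in triplicate. Activity is given as a percentage of control incubations; SD typically 10%.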

MAP kinase p38 = MAP kinase p38 (Homo sapiens, UniProt O15264+Q15759+Q16539+P53778); experiment: Inhibition of human Mitogen-activated protein kinase p38; type: protein assay
[2] = target: Cyclin-dependent kinase 2/cyclin A (Homo sapiens) (UniProt P24941+P20248+P78396); experiment: Inhibition of Cyclin-dependent kinase 2-cyclin A at 1 uM; type: protein-complex assay; set-up: scale not given: the % may be the effect or the level left; outline: as §1
[3] = Inhibition of MAPK1/IKKB kinase at 1 uM; set-up: scale not given: the % may be the effect or the level left
Outline: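 Kinase panel, tested at 1 µM compound with ATP at its K_m, in triplicate. Activity is expressed as a percentage of that in control incubations.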

[4] = target: Mitogen-activated protein kinase 9 (Homo sapiens) (UniProt P45984); experiment: Inhibition of c-Jun N-terminal kinase 2-alpha 2 at 1 uM; set-up: scale not given: the % may be the effect or the level left; outline: as §1
[5] = Metabolism was measured as percent loss at 4 hr in rat hepatocytes; type: ADME, Hepatocyte; conditions: read-out: Metabolism
Outline: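 Plated Sprague-Dawley rat hepatocytes on matrigel at 37 °C, 0.25 µM compound, in triplicate. Samples taken at 0, 2 and 4 h and pooled across compounds after incubation, with internal standard added. Analysis by reverse-phase HPLC/MS/MS. Analyte/internal-standard area ratio at 4 h divided by the 0 h ratio gives percent loss.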

[6] = Solubility was determined; type: ADME, Rattus norvegicus
Outline: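 Shake-flask method in 50 mM phosphate buffer, pH 7.4, ionic strength 0.15 M, with 24 h equilibration. Supernatant was centrifuged and filtered, diluted with acetonitrile, and quantified by UV-vis against calibration standards in 1:1 acetonitrile/buffer.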

[7] = target: Mitogen-activated protein kinase 1 (Homo sapiens) (UniProt P28482); experiment: Inhibition of ERK2/MAPK2 kinase at 1 uM; set-up: scale not given: the % may be the effect or the level left; outline: as §1
[8] = target: Dual specificity mitogen-activated protein kinase kinase 1 (MEK1, MAP2K1) (Homo sapiens) (UniProt Q02750); experiment: Inhibition of Dual specificity mitogen activated protein kinase kinase 1 at 1 uM; set-up: scale not given: the % may be the effect or the level left
[9] = target: RAF proto-oncogene serine/threonine-protein kinase (Homo sapiens) (UniProt P04049); experiment: Inhibition of RAF proto-oncogene serine/threonine-protein kinase at 1 uM; set-up: scale not given: the % may be the effect or the level left; outline: as §1
[10] = target: T1, Dual specificity mitogen-activated protein kinase kinase 4 (Homo sapiens) (UniProt P45985); experiment: Inhibition of MKK4/SKK1 kinase at 1 uM; set-up: scale not given: the % may be the effect or the level left; outline: as §1
T1 sequence (whole entry): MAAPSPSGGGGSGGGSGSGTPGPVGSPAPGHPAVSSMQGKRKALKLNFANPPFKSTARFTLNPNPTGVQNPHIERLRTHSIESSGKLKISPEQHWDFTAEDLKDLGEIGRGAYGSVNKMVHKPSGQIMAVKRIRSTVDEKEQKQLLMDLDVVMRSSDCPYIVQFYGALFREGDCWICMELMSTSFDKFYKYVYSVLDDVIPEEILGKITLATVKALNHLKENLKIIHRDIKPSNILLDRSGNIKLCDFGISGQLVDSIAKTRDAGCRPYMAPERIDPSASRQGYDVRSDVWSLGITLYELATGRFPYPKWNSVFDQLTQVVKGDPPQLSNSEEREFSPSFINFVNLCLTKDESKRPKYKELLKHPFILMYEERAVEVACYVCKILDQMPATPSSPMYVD

[11] = target: MAP kinase-activated protein kinase 2 (Homo sapiens) (UniProt P49137); experiment: Inhibition of MAPKAP-K2 kinase at 1 uM; set-up: scale not given: the % may be the effect or the level left; outline: as §1
[12] = target: RAC-alpha serine/threonine-protein kinase (Homo sapiens) (UniProt P31749); experiment: Inhibition of Protein kinase B alpha (Akt) at 1 uM; set-up: scale not given: the % may be the effect or the level left; outline: as §1
[13] = Oral bioavailability in rat; type: ADME, organism-based; conditions: in vivo
[14] = target: Cyclin-dependent kinase 1/cyclin B (Homo sapiens) (UniProt P06493+P14635+Q8WWL7+O95067); experiment: Inhibition of Cyclin-dependent kinase 1-cyclin B at 1 uM; type: protein-complex assay; set-up: scale not given: the % may be the effect or the level left; outline: as §1
[15] = target: Mitogen-activated protein kinase 8 (Homo sapiens) (UniProt P45983); experiment: Inhibition of c-Jun N-terminal kinase 1-alpha 1 at 1 uM; set-up: scale not given: the % may be the effect or the level left; outline: as §1
[16] = target: Mitogen-activated protein kinase 10 (Homo sapiens) (UniProt P53779); experiment: Inhibition of c-Jun N-terminal kinase 3 at 1 uM; set-up: scale not given: the % may be the effect or the level left; outline: as §1
[17] = target: Tyrosine-protein kinase Lck (Homo sapiens) (UniProt P06239); experiment: Inhibition of p56 Lck tyrosine kinase at 1 uM; set-up: scale not given: the % may be the effect or the level left; outline: as §1
[18] = target: Glycogen synthase kinase-3 beta (Homo sapiens) (UniProt P49841); experiment: Inhibition of Glycogen synthase kinase-3 beta at 1 uM; set-up: scale not given: the % may be the effect or the level left; outline: as §1
[19] = target: Mitogen-activated protein kinase 3 (Homo sapiens) (UniProt P27361); experiment: Inhibition of Mitogen-activated protein kinase 3 at 1 uM; set-up: scale not given: the % may be the effect or the level left; outline: as §1

Sequence of Mitogen-activated protein kinase 1 (Homo sapiens) (P28482 whole entry): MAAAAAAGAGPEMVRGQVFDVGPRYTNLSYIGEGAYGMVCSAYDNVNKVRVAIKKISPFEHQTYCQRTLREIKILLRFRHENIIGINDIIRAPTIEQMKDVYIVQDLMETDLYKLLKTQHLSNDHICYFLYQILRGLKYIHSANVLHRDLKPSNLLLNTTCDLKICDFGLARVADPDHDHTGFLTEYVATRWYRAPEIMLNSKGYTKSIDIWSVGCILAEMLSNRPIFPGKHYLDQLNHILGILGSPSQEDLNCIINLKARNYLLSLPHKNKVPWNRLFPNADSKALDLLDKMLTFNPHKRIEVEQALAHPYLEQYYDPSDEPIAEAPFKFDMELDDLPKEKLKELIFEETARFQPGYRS
Sequence of Dual specificity mitogen-activated protein kinase kinase 1 (MEK1, MAP2K1) (Homo sapiens) (Q02750 whole entry, looked up): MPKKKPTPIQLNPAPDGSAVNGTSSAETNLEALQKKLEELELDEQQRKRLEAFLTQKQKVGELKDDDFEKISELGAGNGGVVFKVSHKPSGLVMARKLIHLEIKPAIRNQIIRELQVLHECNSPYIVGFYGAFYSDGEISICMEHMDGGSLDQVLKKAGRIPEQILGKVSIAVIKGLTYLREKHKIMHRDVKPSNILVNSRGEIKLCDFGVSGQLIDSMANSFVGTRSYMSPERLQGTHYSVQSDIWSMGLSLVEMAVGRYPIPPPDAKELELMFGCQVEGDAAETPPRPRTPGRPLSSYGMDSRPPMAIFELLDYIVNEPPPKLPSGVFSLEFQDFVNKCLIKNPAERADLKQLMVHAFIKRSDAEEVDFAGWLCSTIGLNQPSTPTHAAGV
Sequence of Mitogen-activated protein kinase 8 (Homo sapiens) (P45983 whole entry): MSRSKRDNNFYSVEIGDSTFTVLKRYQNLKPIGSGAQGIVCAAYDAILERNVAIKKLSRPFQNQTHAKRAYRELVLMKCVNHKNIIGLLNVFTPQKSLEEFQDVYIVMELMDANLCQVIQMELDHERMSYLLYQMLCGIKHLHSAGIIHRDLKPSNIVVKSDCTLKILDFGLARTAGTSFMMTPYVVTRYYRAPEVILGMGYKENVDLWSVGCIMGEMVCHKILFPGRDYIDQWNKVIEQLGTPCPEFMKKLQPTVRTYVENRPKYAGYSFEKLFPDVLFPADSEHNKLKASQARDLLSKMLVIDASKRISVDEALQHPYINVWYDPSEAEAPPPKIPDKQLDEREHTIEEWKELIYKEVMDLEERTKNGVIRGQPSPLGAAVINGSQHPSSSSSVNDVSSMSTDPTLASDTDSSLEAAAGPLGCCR
Sequence of MAP kinase-activated protein kinase 2 (Homo sapiens) (P49137 whole entry, looked up): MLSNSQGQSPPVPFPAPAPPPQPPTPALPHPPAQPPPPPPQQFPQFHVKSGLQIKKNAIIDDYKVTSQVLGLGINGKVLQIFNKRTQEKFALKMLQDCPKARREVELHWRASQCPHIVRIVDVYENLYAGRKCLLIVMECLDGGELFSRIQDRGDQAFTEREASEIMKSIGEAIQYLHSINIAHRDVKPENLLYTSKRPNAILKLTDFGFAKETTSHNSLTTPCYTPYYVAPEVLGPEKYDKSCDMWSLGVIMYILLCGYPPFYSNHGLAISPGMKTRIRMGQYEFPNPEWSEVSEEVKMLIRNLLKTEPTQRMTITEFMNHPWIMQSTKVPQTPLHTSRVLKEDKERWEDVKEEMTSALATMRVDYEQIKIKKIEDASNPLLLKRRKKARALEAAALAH
Sequence of RAF proto-oncogene serine/threonine-protein kinase (Homo sapiens) (P04049 whole entry): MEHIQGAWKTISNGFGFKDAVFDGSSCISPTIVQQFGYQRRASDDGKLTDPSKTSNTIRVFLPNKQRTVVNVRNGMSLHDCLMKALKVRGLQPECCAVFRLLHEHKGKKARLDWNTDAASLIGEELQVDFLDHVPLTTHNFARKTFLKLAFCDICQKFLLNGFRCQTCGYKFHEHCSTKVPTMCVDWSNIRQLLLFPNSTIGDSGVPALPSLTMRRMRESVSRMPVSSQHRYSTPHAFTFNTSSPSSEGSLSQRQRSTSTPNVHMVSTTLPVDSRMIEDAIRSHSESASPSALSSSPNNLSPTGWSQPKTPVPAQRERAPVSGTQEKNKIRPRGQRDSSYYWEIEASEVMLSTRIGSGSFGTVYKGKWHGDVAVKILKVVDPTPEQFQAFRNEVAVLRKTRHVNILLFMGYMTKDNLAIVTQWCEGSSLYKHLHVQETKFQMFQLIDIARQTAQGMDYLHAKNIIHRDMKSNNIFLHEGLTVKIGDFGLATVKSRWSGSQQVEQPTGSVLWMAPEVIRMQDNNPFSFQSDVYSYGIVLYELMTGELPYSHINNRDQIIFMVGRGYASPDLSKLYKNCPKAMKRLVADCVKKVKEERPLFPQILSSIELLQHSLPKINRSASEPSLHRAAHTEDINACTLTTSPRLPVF
Sequence of Mitogen-activated protein kinase 3 (Homo sapiens) (P27361 whole entry): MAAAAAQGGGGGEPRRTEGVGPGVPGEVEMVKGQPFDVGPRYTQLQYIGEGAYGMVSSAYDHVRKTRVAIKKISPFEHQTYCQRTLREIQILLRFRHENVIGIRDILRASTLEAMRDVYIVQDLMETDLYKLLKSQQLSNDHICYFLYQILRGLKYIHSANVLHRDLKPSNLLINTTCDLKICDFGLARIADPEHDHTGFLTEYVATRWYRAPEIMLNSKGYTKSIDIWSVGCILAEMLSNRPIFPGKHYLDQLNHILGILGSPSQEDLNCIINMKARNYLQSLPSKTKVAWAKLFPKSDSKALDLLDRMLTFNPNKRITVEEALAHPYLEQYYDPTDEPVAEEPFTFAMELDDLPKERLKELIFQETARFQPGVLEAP
Sequence of Mitogen-activated protein kinase 10 (Homo sapiens) (P53779 whole entry): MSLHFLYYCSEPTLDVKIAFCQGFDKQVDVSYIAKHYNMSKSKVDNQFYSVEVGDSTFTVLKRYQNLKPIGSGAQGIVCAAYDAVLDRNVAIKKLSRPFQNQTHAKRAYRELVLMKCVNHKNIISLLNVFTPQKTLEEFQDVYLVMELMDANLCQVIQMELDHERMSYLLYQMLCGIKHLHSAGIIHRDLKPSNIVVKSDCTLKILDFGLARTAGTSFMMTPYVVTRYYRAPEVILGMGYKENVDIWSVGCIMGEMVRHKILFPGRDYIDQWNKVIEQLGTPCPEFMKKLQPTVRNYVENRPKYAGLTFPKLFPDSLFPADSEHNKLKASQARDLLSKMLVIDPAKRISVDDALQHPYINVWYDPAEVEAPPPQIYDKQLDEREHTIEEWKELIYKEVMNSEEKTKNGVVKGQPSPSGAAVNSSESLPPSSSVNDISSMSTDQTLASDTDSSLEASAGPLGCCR
Sequence of Glycogen synthase kinase-3 beta (Homo sapiens) (P49841 whole entry, looked up): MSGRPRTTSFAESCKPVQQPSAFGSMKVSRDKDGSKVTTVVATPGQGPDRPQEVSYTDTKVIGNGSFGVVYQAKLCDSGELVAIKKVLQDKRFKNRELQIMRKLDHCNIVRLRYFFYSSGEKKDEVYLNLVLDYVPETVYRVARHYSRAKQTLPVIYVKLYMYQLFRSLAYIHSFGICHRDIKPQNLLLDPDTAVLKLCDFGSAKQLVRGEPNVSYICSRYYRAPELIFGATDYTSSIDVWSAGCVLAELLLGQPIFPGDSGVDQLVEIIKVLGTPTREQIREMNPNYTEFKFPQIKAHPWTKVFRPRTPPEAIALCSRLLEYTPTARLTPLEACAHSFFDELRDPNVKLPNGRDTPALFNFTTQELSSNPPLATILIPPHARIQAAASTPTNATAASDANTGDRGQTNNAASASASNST
Sequence of RAC-alpha serine/threonine-protein kinase (Homo sapiens) (P31749 whole entry): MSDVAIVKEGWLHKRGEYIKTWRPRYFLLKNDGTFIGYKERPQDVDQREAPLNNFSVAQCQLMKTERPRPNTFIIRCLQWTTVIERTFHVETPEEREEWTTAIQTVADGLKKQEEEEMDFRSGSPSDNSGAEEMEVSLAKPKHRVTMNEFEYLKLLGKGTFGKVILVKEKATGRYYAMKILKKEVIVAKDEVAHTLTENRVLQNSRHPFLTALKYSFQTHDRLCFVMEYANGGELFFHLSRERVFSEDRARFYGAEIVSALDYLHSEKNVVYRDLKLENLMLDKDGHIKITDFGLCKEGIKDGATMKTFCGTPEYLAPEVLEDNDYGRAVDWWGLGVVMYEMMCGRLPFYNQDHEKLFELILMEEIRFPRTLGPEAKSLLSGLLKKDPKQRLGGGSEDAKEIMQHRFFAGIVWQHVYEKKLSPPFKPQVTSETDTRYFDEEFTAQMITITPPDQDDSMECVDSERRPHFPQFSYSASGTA
Sequence of Mitogen-activated protein kinase 9 (Homo sapiens) (P45984 whole entry, looked up): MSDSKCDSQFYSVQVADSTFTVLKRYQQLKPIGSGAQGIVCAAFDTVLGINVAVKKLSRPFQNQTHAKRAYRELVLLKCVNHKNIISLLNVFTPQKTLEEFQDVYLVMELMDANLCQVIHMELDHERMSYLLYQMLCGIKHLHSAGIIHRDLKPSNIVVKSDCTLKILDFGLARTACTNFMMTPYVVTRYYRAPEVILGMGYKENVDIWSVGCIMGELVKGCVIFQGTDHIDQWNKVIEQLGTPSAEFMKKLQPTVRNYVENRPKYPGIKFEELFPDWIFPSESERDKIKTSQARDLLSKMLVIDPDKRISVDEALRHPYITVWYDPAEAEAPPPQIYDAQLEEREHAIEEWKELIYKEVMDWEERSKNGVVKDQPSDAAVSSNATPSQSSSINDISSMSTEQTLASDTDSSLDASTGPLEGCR
Sequence of Tyrosine-protein kinase Lck (Homo sapiens) (P06239 2-509 limits assumed): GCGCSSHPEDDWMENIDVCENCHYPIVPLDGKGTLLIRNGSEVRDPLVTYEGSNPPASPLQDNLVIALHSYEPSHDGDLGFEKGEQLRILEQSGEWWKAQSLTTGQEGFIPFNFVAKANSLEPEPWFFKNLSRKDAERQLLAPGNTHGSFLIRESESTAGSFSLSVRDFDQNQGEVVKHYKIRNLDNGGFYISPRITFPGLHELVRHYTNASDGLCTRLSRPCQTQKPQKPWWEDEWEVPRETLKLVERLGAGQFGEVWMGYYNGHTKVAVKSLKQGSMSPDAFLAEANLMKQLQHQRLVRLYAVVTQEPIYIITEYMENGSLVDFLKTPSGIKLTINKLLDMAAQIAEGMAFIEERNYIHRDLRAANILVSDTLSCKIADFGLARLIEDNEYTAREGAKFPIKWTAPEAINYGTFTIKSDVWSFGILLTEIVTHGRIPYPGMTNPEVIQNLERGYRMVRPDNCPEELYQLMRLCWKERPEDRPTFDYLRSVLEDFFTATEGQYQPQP

Structure (SMILES)	Activity [1]	IC50 (MAP kinase p38)	Activity [2]	Activity [3]	Activity [4]	metabolised at 4 h [5]	solubility [6]	Activity [7]	Activity [8]	Activity [9]	Activity [10]	Activity [11]	Activity [12]	bioavailability [13]	Activity [14]	Activity [15]	Activity [16]	Activity [17]	Activity [18]	Activity [19]
C[C@H](Nc1nccc(-c2c(-c3ccc(F)cc3)c(=O)n3n2CCC3)n1)C(C)(C)O	9%	54 nM	101%	111%	73%	29%	1850 µg/mL (≈ 4650 µM)	108%	95%	91%	117%	112%	119%	25%	99%	105%	36%	141%	99%	
C[C@H](Nc1nccc(-c2c(-c3ccc(F)cc3)c(=O)n3n2CCC3)n1)c1ccccc1		8 nM	117%		8%	50%	200 µg/mL (≈ 481 µM)	80%	99%	61%	166%	91%	98%	29%	95%	52%	4%	161%	101%	82%
COC[C@H](C)Nc1nccc(-c2c(-c3ccc(F)cc3)c(=O)n3n2CCC3)n1	96%	27 nM	108%		8%	< 5%	840 µg/mL (≈ 2190 µM)	98%	102%	55%	90%	113%	89%	63%	96%	65%	5%		72%	
CC[C@H](C)Nc1nccc(-c2c(-c3ccc(F)cc3)c(=O)n3n2CCC3)n1						60%	460 µg/mL (≈ 1250 µM)							10%						
O=c1c(-c2ccc(F)cc2)c(-c2ccnc(NCc3ccccc3)n2)n2n1CCC2						46%	100 µg/mL (≈ 249 µM)							18%						
